Assay results taken from ChEMBL document CHEMBL4842367, “Strategies toward Discovery of Potent and Orally Bioavailable Proteolysis Targeting Chimera Degraders of Androgen Receptor for the Treatment of Prostate Cancer” (J Med Chem, 2021).
pEC50, pIC50: −log10 of the molar value. Activity calls are given as the source filed them. No cut-off for these calls is given here.

What was measured:
[1] = Drug uptake in human VCaP cells xenografted in SCID mouse tumor tissue at 20 mg/kg, po single dose measured after 6 hrs by LC-MS/MS analysis; format: ADME, organism-based, Neoplasm; conditions: in vivo
Procedure, shortened: (§1)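 Single oral gavage, 20 mg/kg in 100% PEG200, to male SCID mice bearing one VCaP tumor each (about 200 mm³). Plasma and tumor taken at 6 and 24 h, three mice per time point. Tumors frozen, ground in liquid nitrogen, homogenized in water/acetonitrile 4:1, precipitated with cold acetonitrile; analysis by positive-ion MRM LC–MS/MS.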

[2] = molecular target: Protein cereblon/Androgen receptor (Homo sapiens, UniProt P10275+Q96SW2); test: Protac activity at CRBN/AR in human VCaP cells assessed as induction of AR degradation measured after 24 hrs by western blot analysis
Sequence of Protein cereblon/Androgen receptor (P10275 whole entry): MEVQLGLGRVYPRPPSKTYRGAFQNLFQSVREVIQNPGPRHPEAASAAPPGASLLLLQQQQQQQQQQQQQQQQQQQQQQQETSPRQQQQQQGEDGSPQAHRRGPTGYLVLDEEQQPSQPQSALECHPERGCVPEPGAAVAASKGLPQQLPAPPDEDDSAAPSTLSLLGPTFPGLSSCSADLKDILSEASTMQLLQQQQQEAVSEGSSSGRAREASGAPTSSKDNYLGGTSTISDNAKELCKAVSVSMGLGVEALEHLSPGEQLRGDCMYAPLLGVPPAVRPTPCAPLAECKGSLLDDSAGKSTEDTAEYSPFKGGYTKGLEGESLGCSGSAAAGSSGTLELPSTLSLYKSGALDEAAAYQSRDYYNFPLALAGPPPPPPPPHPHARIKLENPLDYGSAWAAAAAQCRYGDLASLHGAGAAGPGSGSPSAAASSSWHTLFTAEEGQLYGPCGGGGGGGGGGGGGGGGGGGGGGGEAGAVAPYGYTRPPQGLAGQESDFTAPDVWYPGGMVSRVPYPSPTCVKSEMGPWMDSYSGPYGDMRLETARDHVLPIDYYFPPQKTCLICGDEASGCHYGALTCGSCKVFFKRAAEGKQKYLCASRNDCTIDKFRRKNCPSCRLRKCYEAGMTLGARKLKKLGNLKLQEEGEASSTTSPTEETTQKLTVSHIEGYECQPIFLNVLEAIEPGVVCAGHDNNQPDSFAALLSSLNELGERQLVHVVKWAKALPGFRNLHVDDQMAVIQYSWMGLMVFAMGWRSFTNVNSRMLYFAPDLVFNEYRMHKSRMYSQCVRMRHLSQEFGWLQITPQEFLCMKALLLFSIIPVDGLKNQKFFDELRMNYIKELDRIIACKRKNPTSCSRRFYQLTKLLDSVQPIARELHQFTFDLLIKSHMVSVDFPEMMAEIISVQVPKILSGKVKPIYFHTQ
Sequence of Protein cereblon/Androgen receptor (Q96SW2 whole entry): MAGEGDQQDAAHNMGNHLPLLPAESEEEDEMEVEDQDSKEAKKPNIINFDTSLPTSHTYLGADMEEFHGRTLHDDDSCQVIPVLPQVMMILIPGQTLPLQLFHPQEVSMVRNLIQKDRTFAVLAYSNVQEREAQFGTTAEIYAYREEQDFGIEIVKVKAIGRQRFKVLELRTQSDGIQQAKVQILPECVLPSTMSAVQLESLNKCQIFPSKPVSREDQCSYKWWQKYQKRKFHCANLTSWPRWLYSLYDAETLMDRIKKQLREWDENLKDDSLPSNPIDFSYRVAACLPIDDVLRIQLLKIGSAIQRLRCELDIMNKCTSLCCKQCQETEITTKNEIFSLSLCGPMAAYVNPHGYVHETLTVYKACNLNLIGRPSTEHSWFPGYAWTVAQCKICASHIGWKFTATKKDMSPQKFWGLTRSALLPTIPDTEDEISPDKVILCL

[3] = system: Mus musculus; test: Reduction in AR protein level in tumor of human VCaP cells xenografted in SCID mouse at 20 mg/kg, po single dose measured after 24 hrs by Western blot analysis; format: functional, organism-based
Procedure, shortened: (§2)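 SCID mice bearing VCaP xenografts given one oral dose of 20 mg/kg; tumors harvested at 6 and 24 h after dosing and AR protein measured by Western blot with GAPDH loading control.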

[4] = Tmax in ICR mouse at 5 mg/kg, po measured up to 24 hrs by LC-MS/MS analysis; format: ADME, organism-based; conditions: in vivo
Procedure, shortened: (§3)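 Male ICR mice, single oral gavage (3 or 5 mg/kg) in 5% DMSO/10% solutol/85% saline, three mice per group. Separate IV tail-vein bolus group (1 or 2 mg/kg) in the same vehicle. Blood sampled at 0.083–24 h, one sample per mouse, plasma diluted threefold and analysed by LC–MS/MS; noncompartmental parameters.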

[5] = Drug uptake in human VCaP cells xenografted in SCID mouse tumor tissue at 20 mg/kg, po single dose measured after 24 hrs by LC-MS/MS analysis; format: ADME, organism-based, Neoplasm; conditions: in vivo
Procedure, shortened: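 Male CB17 SCID mice carried subcutaneous VCaP xenografts, implanted as 5 × 10⁶ cells in Matrigel, grown to about 200 mm³. Mice received a single oral gavage of 20 mg/kg in 100% PEG200. Tumors were collected at 6 and 24 h, three mice per time point, and frozen. They were homogenized in water/acetonitrile 4:1, protein-precipitated with cold acetonitrile, and assayed by LC-MS/MS (positive-ion MRM). Values are mean ± SD.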

[6] = Plasma concentration in human VCaP cells xenografted in SCID mouse at 20 mg/kg, po single dose measured after 24 hrs by LC-MS/MS analysis; format: ADME, organism-based; procedure, shortened: as §1
[7] = Oral bioavailability in ICR mouse at 5 mg/kg measured up to 24 hrs by LC-MS/MS analysis; format: ADME, organism-based; conditions: in vivo; procedure, shortened: as §3
[8] = Plasma concentration in human VCaP cells xenografted in SCID mouse at 20 mg/kg, po single dose measured after 6 hrs by LC-MS/MS analysis; format: ADME, organism-based; procedure, shortened: as §1
[9] = Half life in ICR mouse at 2 mg/kg, iv measured up to 24 hrs by LC-MS/MS analysis; format: ADME, organism-based; conditions: in vivo
Procedure, shortened: (§4)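 Male ICR mice received a single tail-vein IV bolus in 5% DMSO/10% solutol/85% saline at 5 mL/kg. Blood was taken at 0.083, 0.25, 0.5, 1, 2, 4, 6, 8 and 24 h, with n = 3 per time point and each mouse sampled once. Plasma supernatant was diluted three times with water and analysed by LC-MS/MS, and terminal T1/2 was derived noncompartmentally.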

[10] = Oral bioavailability in ICR mouse at 3 mg/kg measured up to 24 hrs by LC-MS/MS analysis; format: ADME, organism-based; conditions: in vivo; procedure, shortened: as §3
[11] = Half life in ICR mouse at 1 mg/kg, iv measured up to 24 hrs by LC-MS/MS analysis; format: ADME, organism-based; conditions: in vivo; procedure, shortened: as §4
[12] = Tmax in ICR mouse at 3 mg/kg, po measured up to 24 hrs by LC-MS/MS analysis; format: ADME, organism-based; conditions: in vivo; procedure, shortened: as §3
[13] = system: Mus musculus; test: Reduction in AR protein level in human VCaP cells xenografted in SCID mouse tumor tissue at 10 mg/kg, po for 3 days measured after 3 to 24 hrs of treatment by Western blot analysis; format: functional, organism-based; conditions: time 3.0 day
Procedure, shortened: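 SCID mice with VCaP xenografts gavaged 10 mg/kg daily for 3 days; tumors collected at 3, 6 and 24 h after the last dose for Western blot of AR, GAPDH as loading control.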

[14] = system: VCaP; test: Growth inhibition of human VCaP cells assessed as cell viability measured after 4 days in presence of R1881 by WST-8 assay; format: functional, cell-based; conditions: 96 h
Procedure, shortened: (§5)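 LNCaP and VCaP cells exposed to compounds for 4 days in charcoal-stripped medium containing 0.1 nM R1881; viability read by WST-8 assay.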

[15] = Reduction in PSA gene expression in human VCaP cells xenografted in SCID mouse tumor tissue assessed as reduction in mRNA level at 10 mg/kg, po for 3 days measured after 3 hrs of treatment by […]; format: functional; conditions: 72 h, time 3 day
Procedure, shortened: (§6)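 VCaP xenograft-bearing SCID mice dosed orally at 10 mg/kg daily for 3 days; tumors taken 3 h after the last dose. PSA, TMPRSS2 and FKBP5 mRNA measured by TaqMan qRT-PCR, comparative CT normalized to GAPDH and to vehicle control.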

[16] = system: VCaP; test: Suppression of TMPRSS2 gene expression in human VCaP cells assessed as mRNA level treated for 24 hrs by qRT-PCR analysis; format: functional, cell-based; conditions: dose 1-1000 nM
Procedure, shortened: (§7)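 VCaP and LNCaP cells treated 24 h; PSA (KLK3) and TMPRSS2 mRNA quantified by TaqMan qRT-PCR, comparative CT method relative to GAPDH and then vehicle control.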

[17] = Reduction in FKBPS gene expression in human VCaP cells xenografted in SCID mouse tumor tissue assessed as reduction in mRNA level at 10 mg/kg, po for 3 days measured after 3 hrs of treatment by […]; format: functional; conditions: 72 h, time 3 day; procedure, shortened: as §6
[18] = system: VCaP; test: Antitumor activity against human VCaP cells xenografted in SCID mouse assessed as tumor growth inhibition at 40 mg/kg, po measured on day 21 relative to control; format: functional; conditions: 504 h, read-out: TGI
Procedure, shortened: (§8)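 Male CB17 SCID mice implanted s.c. with 5 × 10⁶ VCaP cells in Matrigel; at average tumor volume 150 mm³, size-matched and randomized, seven per group. Oral gavage daily for 21 days in 100% PEG200. Tumors measured 2–3 times weekly, volume = length × width²/2; TGI (%) = (Vc − Vt)/(Vc − Vo) × 100 using group medians at start and end.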

[19] = Toxicity in SCID mouse xenografted with human VCaP cells assessed as weight loss at 40 mg/kg, po measured on day 21; format: organism-based; conditions: in vivo
Procedure, shortened: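 Male CB17 SCID mice bearing s.c. VCaP xenografts, randomized at about 150 mm³ (seven per group), gavaged daily for 21 days in 100% PEG200; body weights recorded 2–3 times per week to follow maximum weight loss.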

[20] = system: LNCaP; test: Growth inhibition of human LNCaP cells assessed as cell viability measured after 4 days in presence of R1881 by WST-8 assay; format: functional, cell-based; conditions: 96 h; procedure, shortened: as §5
[21] = system: VCaP; test: Antitumor activity against human VCaP cells xenografted in SCID mouse assessed as tumor growth inhibition at 20 mg/kg, po measured on day 21 relative to control; format: functional; conditions: 504 h, read-out: TGI; procedure, shortened: as §8
[22] = Reduction in TMPRSS2 gene expression in human VCaP cells xenografted in SCID mouse tumor tissue assessed as reduction in mRNA level at 10 mg/kg, po for 3 days measured after 3 hrs of treatment by […]; format: functional; conditions: 72 h, time 3 day; procedure, shortened: as §6
[23] = system: LNCaP; test: Suppression of TMPRSS2 gene expression in human LNCaP cells assessed as mRNA level treated for 24 hrs by qRT-PCR analysis; format: functional, cell-based; conditions: dose 1-1000 nM; procedure, shortened: as §7
[24] = system: LNCaP; test: Suppression of PSA gene expression in human LNCaP cells assessed as mRNA level treated for 24 hrs by qRT-PCR analysis; format: functional, cell-based; conditions: dose 1-1000 nM; procedure, shortened: as §7
[25] = system: VCaP; test: Antitumor activity against human VCaP cells xenografted in SCID mouse assessed as tumor growth inhibition at 10 mg/kg, po measured on day 21 relative to control; format: functional; conditions: 504 h, read-out: TGI; procedure, shortened: as §8
[26] = system: VCaP; test: Suppression of PSA gene expression in human VCaP cells assessed as mRNA level treated for 24 hrs by qRT-PCR analysis; format: functional, cell-based; conditions: dose 1-1000 nM; procedure, shortened: as §7
[27] = system: Mus musculus; test: Reduction in AR protein level in tumor of human VCaP cells xenografted in SCID mouse at 20 mg/kg, po single dose measured after 6 hrs by Western blot analysis; format: functional, organism-based; procedure, shortened: as §2

Drug uptake [1] | pEC50 [2] | Tmax [4] [h] | Drug uptake [5] [ng/g] | concentration at 24 h [6] [ng/mL] | F [7] [%] | concentration at 6 h [8] [ng/mL] | pIC50 [14] | pIC50 [20] | Structure (SMILES) | Activity [3] | further results
718 ng/g | 9.70 | 4 | 1740 | 1670 | 75 | 1360 |  |  | CC1(C)[C@H](NC(=O)c2ccc(N3CCN(CC4CN(c5ccc6c(c5)C(=O)N(C5CCC(=O)NC5=O)C6=O)C4)CC3)cc2)C(C)(C)[C@H]1Oc1ccc(C#N)c(Cl)c1 (stereo partly drawn) | Active | t1/2 [9]: 17.8 h
 | 10.00 |  |  |  |  |  |  |  | CC1(C)[C@H](NC(=O)c2ccc(N3CCC(N4CCN(c5ccc6c(c5)C(=O)N(C5CCC(=O)NC5=O)C6=O)CC4)CC3)cc2)C(C)(C)[C@H]1Oc1ccc(C#N)c(Cl)c1 (stereo partly drawn) |  | F [10]: 24%; t1/2 [11]: 21 h; Tmax [12]: 6 h
635 ng/g | 9.52 | 4.7 | 1510 | 1660 | 67 | 1510 | 8.40 | 8.30 | CC1(C)[C@H](NC(=O)c2ccc(N3CCN(CC4CCN(c5ccc6c(c5)C(=O)N(C5CCC(=O)NC5=O)C6=O)CC4)CC3)cc2)C(C)(C)[C@H]1Oc1ccc(C#N)c(Cl)c1 (stereo partly drawn) | Active | Activity [13]: Active; inhibition in vivo at 10 mg/kg [15]: > 50%; Activity [16]: Dose-Dependent Effect; inhibition in vivo at 10 mg/kg [17]: > 50%; inhibition in vivo at 40 mg/kg [18]: 63%; Activity [19]: ≤ 5%; inhibition in vivo at 20 mg/kg [21]: 69%; inhibition in vivo at 10 mg/kg [22]: > 50%; Activity [23]: Dose-Dependent Effect; Activity [24]: Dose-Dependent Effect; inhibition in vivo at 10 mg/kg [25]: 46%; Activity [26]: Dose-Dependent Effect
 | 9.40 |  |  |  |  |  |  |  | CC1(C)[C@H](NC(=O)c2ccc(N3CCC(CN4CCN(c5ccc6c(c5)C(=O)N(C5CCC(=O)NC5=O)C6=O)CC4)CC3)cc2)C(C)(C)[C@H]1Oc1ccc(C#N)c(Cl)c1 (stereo partly drawn) |  | F [10]: 33%; t1/2 [11]: 25.5 h; Tmax [12]: 4.7 h
 |  |  |  |  |  |  |  |  | CNC(=O)c1ccc(N2C(=S)N(c3ccc(C#N)c(C(F)(F)F)c3)C(=O)C2(C)C)cc1F [ENZALUTAMIDE] |  | inhibition in vivo at 40 mg/kg [18]: 39%
 |  |  |  |  |  |  | 6.11 | 6.63 | CN1C(=O)CCC(N2C(=O)c3ccc(N4CCC(CN5CCN(c6ccc(C(=O)N[C@H]7C(C)(C)[C@H](Oc8ccc(C#N)c(Cl)c8)C7(C)C)cc6)CC5)CC4)cc3C2=O)C1=O (stereo partly drawn) |  | 

Structure (SMILES) | Drug uptake [1] | pEC50 [2] | Tmax [4] [h] | Drug uptake [5] [ng/g] | concentration at 24 h [6] [ng/mL] | F [7] [%] | concentration at 6 h [8] [ng/mL] | pIC50 [14] | pIC50 [20] | Activity [3] | further results
CC1(C)[C@H](NC(=O)c2ccc(N3CCN(C4CCN(c5ccc6c(c5)C(=O)N(C5CCC(=O)NC5=O)C6=O)CC4)CC3)cc2)C(C)(C)[C@H]1Oc1ccc(C#N)c(Cl)c1 (stereo partly drawn) | 315 ng/kg | 9.10 | 4 | 685 | 776 | 37 | 803 |  |  | Active | Activity [27]: Active
CN1CCN(c2ccc(C(=O)N[C@H]3C(C)(C)[C@H](Oc4ccc(C#N)c(Cl)c4)C3(C)C)cc2)CC1 |  |  |  |  |  |  |  | 7.31 | 7.09 |  | 
